Test results published in ChEMBL document CHEMBL4118033, “Total Synthesis, Configuration Assignment, and Cytotoxic Activity Evaluation of Protulactone A” (J Nat Prod, 2017).
The source made the active and inactive calls. The calls are words filed in the database; no cut-off is given here.

Tests used:
Format in all cases: functional, cell-based
MDA-MB-435 = assay: Antiproliferative activity against human MDA-MB-435 cells at 10 uM incubated for 48 hrs by sulforhodamine B assay
Method in brief: (§1)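 Run by the NCI Developmental Therapeutics Program (Division of Cancer Treatment and Diagnosis) as part of the NCI60 human tumour cell line panel screen. Each compound was tested at a single dose of 10 μM. Results are reported as one-dose mean graphs.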

K562 = assay: Antiproliferative activity against human K562 cells at 10 uM incubated for 48 hrs by sulforhodamine B assay; method in brief: as §1
BT-549 = assay: Antiproliferative activity against human BT549 cells at 10 uM incubated for 48 hrs by sulforhodamine B assay; method in brief: as §1
MCF7 = assay: Antiproliferative activity against human MCF7 cells at 10 uM incubated for 48 hrs by sulforhodamine B assay; method in brief: as §1
A549 = assay: Antiproliferative activity against human A549/ATCC cells at 10 uM incubated for 48 hrs by sulforhodamine B assay; method in brief: as §1
SK-MEL-5 = assay: Antiproliferative activity against human SK-MEL-5 cells at 10 uM incubated for 48 hrs by sulforhodamine B assay; method in brief: as §1
786-0 = assay: Antiproliferative activity against human 786-0 cells at 10 uM incubated for 48 hrs by sulforhodamine B assay; method in brief: as §1
NCI-H460 = assay: Antiproliferative activity against human NCI-H460 cells at 10 uM incubated for 48 hrs by sulforhodamine B assay; method in brief: as §1
OVCAR-5 = assay: Antiproliferative activity against human OVCAR5 cells at 10 uM incubated for 48 hrs by sulforhodamine B assay; method in brief: as §1
NCI-H23 = assay: Antiproliferative activity against human NCI-H23 cells at 10 uM incubated for 48 hrs by sulforhodamine B assay; method in brief: as §1
UACC-62 = assay: Antiproliferative activity against human UACC62 cells at 10 uM incubated for 48 hrs by sulforhodamine B assay
Method in brief: (§2)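 Run by the NCI Developmental Therapeutics Program (Division of Cancer Treatment and Diagnosis) as part of the NCI60 human tumour cell line panel. Each compound was tested in vitro at a single dose of 10 μM, and the data are reported as one-dose mean graphs across the panel.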

SW-620 = assay: Antiproliferative activity against human SW620 cells at 10 uM incubated for 48 hrs by sulforhodamine B assay; method in brief: as §2
SF-268 = assay: Antiproliferative activity against human SF268 cells at 10 uM incubated for 48 hrs by sulforhodamine B assay; method in brief: as §1
SNB-75 = assay: Antiproliferative activity against human SNB75 cells at 10 uM incubated for 48 hrs by sulforhodamine B assay; method in brief: as §2
T47D = assay: Antiproliferative activity against human T47D cells at 10 uM incubated for 48 hrs by sulforhodamine B assay; method in brief: as §2
IGROV-1 = assay: Antiproliferative activity against human IGROV1 cells at 10 uM incubated for 48 hrs by sulforhodamine B assay; method in brief: as §1
SK-MEL-2 = assay: Antiproliferative activity against human SK-MEL-2 cells at 10 uM incubated for 48 hrs by sulforhodamine B assay; method in brief: as §1
TK-10 = assay: Antiproliferative activity against human TK10 cells at 10 uM incubated for 48 hrs by sulforhodamine B assay; method in brief: as §2
RPMI-8226 = assay: Antiproliferative activity against human RPMI8226 cells at 10 uM incubated for 48 hrs by sulforhodamine B assay; method in brief: as §1
SF-539 = assay: Antiproliferative activity against human SF539 cells at 10 uM incubated for 48 hrs by sulforhodamine B assay; method in brief: as §1
PC-3 = assay: Antiproliferative activity against human PC3 cells at 10 uM incubated for 48 hrs by sulforhodamine B assay; method in brief: as §1
CAKI-1 = assay: Antiproliferative activity against human Caki1 cells at 10 uM incubated for 48 hrs by sulforhodamine B assay; method in brief: as §1
M14 = assay: Antiproliferative activity against human M14 cells at 10 uM incubated for 48 hrs by sulforhodamine B assay; method in brief: as §1
NCI-H322M = assay: Antiproliferative activity against human NCI-H322M cells at 10 uM incubated for 48 hrs by sulforhodamine B assay; method in brief: as §1
EKVX = assay: Antiproliferative activity against human EKVX cells at 10 uM incubated for 48 hrs by sulforhodamine B assay; method in brief: as §1
HOP-92 = assay: Antiproliferative activity against human HOP92 cells at 10 uM incubated for 48 hrs by sulforhodamine B assay; method in brief: as §1
UACC-257 = assay: Antiproliferative activity against human UACC257 cells at 10 uM incubated for 48 hrs by sulforhodamine B assay; method in brief: as §2
LOX IMVI = assay: Antiproliferative activity against human LOXIMVI cells at 10 uM incubated for 48 hrs by sulforhodamine B assay; method in brief: as §1
Malme-3M = assay: Antiproliferative activity against human MALME-3M cells at 10 uM incubated for 48 hrs by sulforhodamine B assay; method in brief: as §1
HT-29 = assay: Antiproliferative activity against human HT-29 cells at 10 uM incubated for 48 hrs by sulforhodamine B assay; method in brief: as §1
HOP-62 = assay: Antiproliferative activity against human HOP62 cells at 10 uM incubated for 48 hrs by sulforhodamine B assay; method in brief: as §1
Hs-578T = assay: Antiproliferative activity against human Hs 578T cells at 10 uM incubated for 48 hrs by sulforhodamine B assay; method in brief: as §1
MOLT-4 = assay: Antiproliferative activity against human MOLT4 cells at 10 uM incubated for 48 hrs by sulforhodamine B assay; method in brief: as §1
HCT-116 = assay: Antiproliferative activity against human HCT116 cells at 10 uM incubated for 48 hrs by sulforhodamine B assay; method in brief: as §1
MDA-MB-231 = assay: Antiproliferative activity against human MDA-MB-231 cells at 10 uM incubated for 48 hrs by sulforhodamine B assay; method in brief: as §1
U-251 = assay: Antiproliferative activity against human U251 cells at 10 uM incubated for 48 hrs by sulforhodamine B assay; method in brief: as §2
SR = assay: Antiproliferative activity against human SR cells at 10 uM incubated for 48 hrs by sulforhodamine B assay; method in brief: as §2
OVCAR-4 = assay: Antiproliferative activity against human OVCAR4 cells at 10 uM incubated for 48 hrs by sulforhodamine B assay; method in brief: as §1
HCT-15 = assay: Antiproliferative activity against human HCT15 cells at 10 uM incubated for 48 hrs by sulforhodamine B assay; method in brief: as §1
NCI-H522 = assay: Antiproliferative activity against human NCI-H522 cells at 10 uM incubated for 48 hrs by sulforhodamine B assay; method in brief: as §1
NCI-H226 = assay: Antiproliferative activity against human NCI-H226 cells at 10 uM incubated for 48 hrs by sulforhodamine B assay; method in brief: as §1
ACHN = assay: Antiproliferative activity against human ACHN cells at 10 uM incubated for 48 hrs by sulforhodamine B assay; method in brief: as §1
SK-MEL-28 = assay: Antiproliferative activity against human SK-MEL-28 cells at 10 uM incubated for 48 hrs by sulforhodamine B assay; method in brief: as §1
OVCAR-3 = assay: Antiproliferative activity against human OVCAR3 cells at 10 uM incubated for 48 hrs by sulforhodamine B assay; method in brief: as §1
CCRF-CEM = assay: Antiproliferative activity against human CCRF-CEM cells at 10 uM incubated for 48 hrs by sulforhodamine B assay; method in brief: as §1

SMILES: CC(=O)O[C@H](C)[C@@H]1O[C@@H]2CC(=O)O[C@@H]2[C@H]1O
- Activity (MDA-MB-435): inactive
- Activity (K562): inactive
- Activity (BT-549): inactive
- Activity (MCF7): inactive
- Activity (A549): inactive
- Activity (SK-MEL-5): inactive
- Activity (786-0): inactive
- Activity (NCI-H460): inactive
- Activity (OVCAR-5): inactive
- Activity (NCI-H23): inactive
- Activity (UACC-62): inactive
- Activity (SW-620): inactive
- Activity (SF-268): inactive
- Activity (SNB-75): inactive
- Activity (T47D): inactive
- Activity (IGROV-1): inactive
- Activity (SK-MEL-2): inactive
- Activity (TK-10): inactive
- Activity (RPMI-8226): inactive
- Activity (SF-539): inactive
- Activity (PC-3): inactive
- Activity (CAKI-1): inactive
- Activity (M14): inactive
- Activity (NCI-H322M): inactive
- Activity (EKVX): inactive
- Activity (HOP-92): inactive
- Activity (UACC-257): inactive
- Activity (LOX IMVI): inactive
- Activity (Malme-3M): inactive
- Activity (HT-29): inactive
- Activity (HOP-62): inactive
- Activity (Hs-578T): inactive
- Activity (MOLT-4): inactive
- Activity (HCT-116): inactive
- Activity (MDA-MB-231): inactive
- Activity (U-251): inactive
- Activity (SR): inactive
- Activity (OVCAR-4): inactive
- Activity (HCT-15): inactive
- Activity (NCI-H522): inactive
- Activity (NCI-H226): inactive
- Activity (ACHN): inactive
- Activity (SK-MEL-28): inactive
- Activity (OVCAR-3): inactive
- Activity (CCRF-CEM): inactive

SMILES: CC(=O)O[C@@H](C)[C@H]1O[C@H]2CC(=O)O[C@H]2[C@@H]1O
- Activity (MDA-MB-435): inactive
- Activity (K562): inactive
- Activity (BT-549): inactive
- Activity (MCF7): inactive
- Activity (A549): inactive
- Activity (SK-MEL-5): inactive
- Activity (786-0): inactive
- Activity (NCI-H460): inactive
- Activity (OVCAR-5): inactive
- Activity (NCI-H23): inactive
- Activity (UACC-62): inactive
- Activity (SW-620): inactive
- Activity (SF-268): inactive
- Activity (SNB-75): inactive
- Activity (T47D): inactive
- Activity (IGROV-1): inactive
- Activity (SK-MEL-2): inactive
- Activity (TK-10): inactive
- Activity (RPMI-8226): inactive
- Activity (SF-539): inactive
- Activity (PC-3): inactive
- Activity (CAKI-1): inactive
- Activity (M14): inactive
- Activity (NCI-H322M): inactive
- Activity (EKVX): inactive
- Activity (HOP-92): inactive
- Activity (UACC-257): inactive
- Activity (LOX IMVI): inactive
- Activity (Malme-3M): inactive
- Activity (HT-29): inactive
- Activity (HOP-62): inactive
- Activity (Hs-578T): inactive
- Activity (MOLT-4): inactive
- Activity (HCT-116): inactive
- Activity (MDA-MB-231): inactive
- Activity (U-251): inactive
- Activity (SR): inactive
- Activity (OVCAR-4): inactive
- Activity (HCT-15): inactive
- Activity (NCI-H522): inactive
- Activity (NCI-H226): inactive
- Activity (ACHN): inactive
- Activity (SK-MEL-28): inactive
- Activity (OVCAR-3): inactive
- Activity (CCRF-CEM): inactive

SMILES: O=C1C[C@H]2O[C@H]([C@H](O)c3ccccc3)[C@H](O)[C@H]2O1
- Activity (MDA-MB-435): Active
- Activity (K562): Active
- Activity (BT-549): Active
- Activity (MCF7): Active
- Activity (A549): Active
- Activity (SK-MEL-5): Active
- Activity (786-0): Active
- Activity (NCI-H460): Active
- Activity (OVCAR-5): Active
- Activity (NCI-H23): Active
- Activity (UACC-62): Active
- Activity (SW-620): Active
- Activity (SF-268): Active
- Activity (SNB-75): Active
- Activity (T47D): Active
- Activity (IGROV-1): Active
- Activity (SK-MEL-2): Active
- Activity (TK-10): Active
- Activity (RPMI-8226): Active
- Activity (SF-539): Active
- Activity (PC-3): Active
- Activity (CAKI-1): Active
- Activity (M14): Active
- Activity (NCI-H322M): Active
- Activity (EKVX): Active
- Activity (HOP-92): Active
- Activity (UACC-257): Active
- Activity (LOX IMVI): Active
- Activity (Malme-3M): Active
- Activity (HT-29): Active
- Activity (HOP-62): Active
- Activity (Hs-578T): Active
- Activity (MOLT-4): Active
- Activity (HCT-116): Active
- Activity (MDA-MB-231): Active
- Activity (U-251): Active
- Activity (SR): Active
- Activity (OVCAR-4): Active
- Activity (HCT-15): Active
- Activity (NCI-H522): Active
- Activity (NCI-H226): Active
- Activity (ACHN): Active
- Activity (SK-MEL-28): Active
- Activity (OVCAR-3): Active
- Activity (CCRF-CEM): Active
